Measured values as given in ChEMBL document CHEMBL4196108, “5-Aroylindoles Act as Selective Histone Deacetylase 6 Inhibitors Ameliorating Alzheimer's Disease Phenotypes” (J Med Chem, 2018).
Calls of active or inactive are those of the source. The rule behind the calls is not given here.

Legend:
Mus musculus = assay: In vivo inhibition of HDAC6 in 3xTg-AD transgenic mouse brain hippocampal CA1 region assessed as downregulation of Tau phosphorylation at Ser396 residue at 50 mg/kg, po administered daily for 3 months by Western blot analysis
[1] = biological target: T1, Protein deacetylase HDAC6 (Homo sapiens) (UniProt Q9UBN7); assay: Inhibition of HDAC6 in human SH-SY5Y cells transfected with pCAX FLAG APP and pRK5-EGFP-Tau P301L plasmids assessed as increase in coimmunoprecipitation of ubiquitin with phosphorylated tau at Ser396 residue at 1 uM after 24 hrs; type: cell-based
T1 sequence (whole entry): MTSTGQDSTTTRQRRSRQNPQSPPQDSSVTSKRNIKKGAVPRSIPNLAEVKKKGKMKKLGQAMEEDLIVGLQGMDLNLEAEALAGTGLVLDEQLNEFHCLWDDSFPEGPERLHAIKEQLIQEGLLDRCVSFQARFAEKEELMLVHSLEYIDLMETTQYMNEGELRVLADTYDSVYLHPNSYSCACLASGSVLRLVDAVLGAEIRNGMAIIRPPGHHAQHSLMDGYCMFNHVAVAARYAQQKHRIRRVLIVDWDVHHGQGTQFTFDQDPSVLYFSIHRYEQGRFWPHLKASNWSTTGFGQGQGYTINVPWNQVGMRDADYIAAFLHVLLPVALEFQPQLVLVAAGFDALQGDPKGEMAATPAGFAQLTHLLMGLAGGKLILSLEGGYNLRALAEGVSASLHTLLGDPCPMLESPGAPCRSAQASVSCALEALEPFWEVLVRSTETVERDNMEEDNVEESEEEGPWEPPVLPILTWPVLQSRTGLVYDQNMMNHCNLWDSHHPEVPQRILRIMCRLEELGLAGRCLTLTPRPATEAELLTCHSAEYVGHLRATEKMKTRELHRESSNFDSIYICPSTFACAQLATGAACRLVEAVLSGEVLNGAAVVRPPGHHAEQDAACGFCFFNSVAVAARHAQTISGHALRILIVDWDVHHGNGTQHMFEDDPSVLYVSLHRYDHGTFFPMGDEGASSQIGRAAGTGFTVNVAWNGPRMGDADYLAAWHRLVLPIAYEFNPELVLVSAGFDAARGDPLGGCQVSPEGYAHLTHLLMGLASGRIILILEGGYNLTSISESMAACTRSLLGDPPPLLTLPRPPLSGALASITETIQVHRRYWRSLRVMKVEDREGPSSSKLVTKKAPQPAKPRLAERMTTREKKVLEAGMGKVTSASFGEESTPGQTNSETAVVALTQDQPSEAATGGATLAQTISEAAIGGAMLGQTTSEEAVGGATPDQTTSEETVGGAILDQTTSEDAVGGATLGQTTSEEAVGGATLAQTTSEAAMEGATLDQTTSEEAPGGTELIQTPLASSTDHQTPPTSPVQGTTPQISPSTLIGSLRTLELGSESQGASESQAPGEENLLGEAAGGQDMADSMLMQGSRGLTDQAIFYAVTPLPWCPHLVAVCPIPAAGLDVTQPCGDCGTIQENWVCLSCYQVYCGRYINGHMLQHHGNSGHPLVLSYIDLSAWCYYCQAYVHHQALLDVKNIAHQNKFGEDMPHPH
In short: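 In APP695/Tau P301L-cotransfected SH-SY5Y cells treated 24 h at 1 µM, lysates (30 µg) were immunoprecipitated with anti-ubiquitin antibody and protein A/G beads overnight at 4 °C, then immunoblotted for phospho-tau Ser396 after 8% SDS-PAGE.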

[2] = Plasma concentration in Sprague-Dawley rat at 50 mg/kg, po after 1 hr by HPLC-MS/MS analysis; type: ADME, organism-based
[3] = biological target: T2, Protein deacetylase HDAC6 (Mus musculus) (UniProt Q9Z2V5); assay: Inhibition of HDAC6 in mouse Neuro-2a cells transfected with pCAX FLAG APP and pRK5-EGFP-Tau P301L plasmids assessed as increase in HSP70 protein expression 1 uM after 24 hrs by Western blot analysis; type: cell-based
T2 sequence (whole entry): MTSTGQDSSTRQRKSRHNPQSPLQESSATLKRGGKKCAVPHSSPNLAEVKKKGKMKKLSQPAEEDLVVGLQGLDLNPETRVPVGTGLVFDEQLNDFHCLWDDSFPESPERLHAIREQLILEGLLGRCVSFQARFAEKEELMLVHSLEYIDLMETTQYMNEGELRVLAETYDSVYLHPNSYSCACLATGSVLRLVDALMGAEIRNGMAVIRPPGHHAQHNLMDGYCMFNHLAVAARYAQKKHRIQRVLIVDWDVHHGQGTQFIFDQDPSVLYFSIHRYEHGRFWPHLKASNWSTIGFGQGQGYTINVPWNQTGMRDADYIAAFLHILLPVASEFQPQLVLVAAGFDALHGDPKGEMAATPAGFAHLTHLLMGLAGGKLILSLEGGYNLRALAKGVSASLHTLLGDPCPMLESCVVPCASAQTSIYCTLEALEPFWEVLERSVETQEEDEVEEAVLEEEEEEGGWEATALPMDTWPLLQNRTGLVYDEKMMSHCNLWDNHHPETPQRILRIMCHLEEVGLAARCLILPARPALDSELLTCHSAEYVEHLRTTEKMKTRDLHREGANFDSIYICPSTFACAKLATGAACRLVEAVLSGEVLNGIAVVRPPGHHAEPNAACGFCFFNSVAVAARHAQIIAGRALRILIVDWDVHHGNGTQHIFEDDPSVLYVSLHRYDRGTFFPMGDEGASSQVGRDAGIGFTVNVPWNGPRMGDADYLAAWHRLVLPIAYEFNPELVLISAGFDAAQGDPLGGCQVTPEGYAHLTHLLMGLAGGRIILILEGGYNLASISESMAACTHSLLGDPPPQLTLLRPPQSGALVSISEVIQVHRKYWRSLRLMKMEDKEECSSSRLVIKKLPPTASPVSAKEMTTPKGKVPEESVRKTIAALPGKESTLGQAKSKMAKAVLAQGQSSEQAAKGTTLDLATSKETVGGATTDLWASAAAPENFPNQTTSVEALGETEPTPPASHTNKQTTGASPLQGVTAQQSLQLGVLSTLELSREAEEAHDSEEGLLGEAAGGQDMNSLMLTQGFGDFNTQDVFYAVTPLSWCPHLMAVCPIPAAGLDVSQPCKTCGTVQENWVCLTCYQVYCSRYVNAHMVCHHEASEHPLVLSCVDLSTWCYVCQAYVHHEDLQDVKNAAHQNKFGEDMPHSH
In short: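 SH-SY5Y and Neuro-2a cells cotransfected 24 h with APP695/Tau P301L plasmids, treated 24 h at 1 µM (ACY-1215 reference). 30 µg lysate immunoprecipitated overnight at 4 °C with anti-HDAC6 or anti-acetyl-lysine antibodies plus protein A/G beads, run on 8% SDS-PAGE, probed for Hsp90; Hsp70 by immunoblot. Three independent experiments.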

With `COc1ccc(C(=O)c2ccc3c(ccn3Cc3ccc(C(=O)NO)cc3)c2)cc1` the inhibition (Mus musculus) was “Active”, the inhibition [1] was “Active” and the concentration at 1 h [2] was 8.5 ng/mL. For the same compound, the inhibition [3] was “Active”.
